Activity calls are given as the source filed them. No cut-off for these calls is given here.
Columns and labels:
Cannabinoid receptor 2 [1] = biological target: T1, Cannabinoid receptor 2 (Homo sapiens, UniProt P34972); assay: Displacement of [3H]-CP-55940 from human CB2 receptor expressed in HEK293 cell membranes at 1 to 10 uM after 90 mins relative to control
[2] = biological target: Cannabinoid receptor 1 (CB1) (Homo sapiens, UniProt P21554); assay: Displacement of [3H]-CP-55940 from human CB1 receptor expressed in HEK293 cell membranes at 1 to 10 uM after 90 mins relative to control; conditions: membranes of HEK293 cells expressing human CB1 receptor, probe [3H]-CP-55940
Chain of Cannabinoid receptor 1 (CB1) (P21554 whole entry): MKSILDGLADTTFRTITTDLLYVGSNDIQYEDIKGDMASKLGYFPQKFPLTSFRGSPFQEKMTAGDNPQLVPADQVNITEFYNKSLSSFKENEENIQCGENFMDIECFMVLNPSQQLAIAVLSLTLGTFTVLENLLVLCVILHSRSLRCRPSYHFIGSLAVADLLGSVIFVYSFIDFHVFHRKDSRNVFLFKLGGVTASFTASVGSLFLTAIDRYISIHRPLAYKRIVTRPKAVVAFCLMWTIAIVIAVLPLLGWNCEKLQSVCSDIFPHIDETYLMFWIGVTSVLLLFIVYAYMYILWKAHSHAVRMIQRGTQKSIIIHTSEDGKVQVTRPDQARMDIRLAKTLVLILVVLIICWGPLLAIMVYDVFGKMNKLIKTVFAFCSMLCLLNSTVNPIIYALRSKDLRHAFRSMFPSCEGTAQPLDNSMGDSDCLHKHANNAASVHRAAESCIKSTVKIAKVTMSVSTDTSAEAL

Cannabinoid receptor 2 [3] = biological target: T1, Cannabinoid receptor 2; assay: Displacement of [3H]-CP-55940 from human CB2 receptor expressed in HEK293 cell membranes after 90 mins by radioligand binding assay
Procedure, shortened: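 Compounds were screened at 1 and 10 µM; those displacing over 50% were run at 0.1nM–10µM. Ki by Cheng-Prusoff from IC50. At least three experiments, duplicate.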

Cannabinoid receptor 1 = Cannabinoid receptor 1 (Homo sapiens, UniProt P21554); assay: Displacement of [3H]-CP-55940 from human CB1 receptor expressed in HEK293 cell membranes after 90 mins by radioligand binding assay
Chain of Cannabinoid receptor 1 (P21554 whole entry): as above

HEK293 = assay: Selectivity index, ratio of Ki for human CB1 receptor expressed in HEK293 cell membranes to Ki for human CB2 receptor expressed in HEK293 cell membranes; format: cell-based
Cannabinoid receptor 2 [4] = biological target: T1, Cannabinoid receptor 2
Cannabinoid receptor 2 [5] = biological target: T1, Cannabinoid receptor 2; assay: Antagonist activity at human CB2 receptor expressed in CHO-K1 cells assessed as increase in NKH-477-induced intracellular cAMP levels preincubated for 15 mins followed by JWH-133 addition after 30 mins by luminescence assay; format: functional, cell-based
Cannabinoid receptor 2 [6] = biological target: T1, Cannabinoid receptor 2; assay: Inverse agonist activity at human CB2 receptor expressed in CHO-K1 cells assessed as increase in NKH-477-induced intracellular cAMP levels after 30 mins by luminescence assay; format: functional, cell-based
Procedure, shortened: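 CHO-K1 cells stably overexpressing human CB2, plated 30,000 cells/well and held overnight at 37 °C, 5% CO2. Compounds were added with NKH-477 (water-soluble forskolin analogue; 3x of 25µM solution) for 30 min at 37°C. cAMP was read by enzyme-fragment-complementation chemiluminescence. Values are normalized to NKH-477 alone as 100% response. Three independent experiments, triplicate.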

T1 sequence (P34972 whole entry): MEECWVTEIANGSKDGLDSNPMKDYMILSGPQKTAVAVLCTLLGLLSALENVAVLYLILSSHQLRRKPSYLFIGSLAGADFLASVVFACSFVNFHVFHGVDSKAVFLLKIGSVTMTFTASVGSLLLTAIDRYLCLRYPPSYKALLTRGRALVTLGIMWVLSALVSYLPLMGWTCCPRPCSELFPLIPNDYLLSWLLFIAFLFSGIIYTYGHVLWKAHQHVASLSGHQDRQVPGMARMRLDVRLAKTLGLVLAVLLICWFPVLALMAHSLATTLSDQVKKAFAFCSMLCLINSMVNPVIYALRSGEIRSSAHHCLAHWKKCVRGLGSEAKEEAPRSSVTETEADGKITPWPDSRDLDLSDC

CCOC(=O)c1cc(-c2ccccc2)sc1NS(C)(=O)=O
inhibition (Cannabinoid receptor 2 [1]): > 50%
inhibition at 1.5 h, up to 10 µM [2]: > 50%
Ki (Cannabinoid receptor 2 [3]): > 10 µM
Ki (Cannabinoid receptor 1): > 10 µM

CCOC(=O)c1c(NS(=O)(=O)c2ccc3ccccc3c2)sc2c1CCCC2
inhibition (Cannabinoid receptor 2 [1]): > 50%
inhibition at 1.5 h, up to 10 µM [2]: > 50%
Ki (Cannabinoid receptor 2 [3]): > 10 µM
Ki (Cannabinoid receptor 1): > 10 µM

Cc1ccc(Cn2nc(C(=O)N[C@@H]3C(C)(C)[C@@H]4CC[C@@]3(C)C4)cc2-c2ccc(Cl)c(C)c2)cc1
inhibition (Cannabinoid receptor 2 [1]): > 50%
inhibition at 1.5 h, up to 10 µM [2]: > 50%

Cc1cc(C(=O)Nc2ccc3ccccc3c2)c(C)n1-c1ccccc1
inhibition (Cannabinoid receptor 2 [1]): > 50%
inhibition at 1.5 h, up to 10 µM [2]: > 50%
Ki (Cannabinoid receptor 2 [3]): 0.0583 µM
Ratio Ki (HEK293): 4.82
Ki (Cannabinoid receptor 1): 0.281 µM

CCOC(=O)c1cc(-c2ccccc2)sc1NS(=O)(=O)c1cccc2ccccc12
inhibition (Cannabinoid receptor 2 [1]): > 50%
inhibition at 1.5 h, up to 10 µM [2]: > 50%
Ki (Cannabinoid receptor 2 [3]): > 10 µM
Ki (Cannabinoid receptor 1): > 10 µM

CCOC(=O)c1c(N)sc2c1CCCC2
inhibition (Cannabinoid receptor 2 [1]): > 50%
inhibition at 1.5 h, up to 10 µM [2]: > 50%
Ki (Cannabinoid receptor 2 [3]): > 10 µM
Ki (Cannabinoid receptor 1): > 10 µM

Cc1cc(C(=O)O)c(C)n1-c1ccccc1
inhibition (Cannabinoid receptor 2 [1]): > 50%
inhibition at 1.5 h, up to 10 µM [2]: > 50%
Ki (Cannabinoid receptor 2 [3]): > 10 µM
Ki (Cannabinoid receptor 1): > 10 µM

CCOC(=O)c1cc(-c2ccccc2)sc1NS(=O)(=O)c1ccc(Cl)cc1
inhibition (Cannabinoid receptor 2 [1]): > 50%
inhibition at 1.5 h, up to 10 µM [2]: > 50%
Ki (Cannabinoid receptor 2 [3]): > 10 µM
Ki (Cannabinoid receptor 1): > 10 µM

Cc1cc(C(=O)NC2CCCCC2)c(C)n1-c1ccccc1
inhibition (Cannabinoid receptor 2 [1]): > 50%
inhibition at 1.5 h, up to 10 µM [2]: > 50%
Ki (Cannabinoid receptor 2 [3]): 0.168 µM
Ratio Ki (HEK293): > 59.6
Ki (Cannabinoid receptor 1): > 10 µM

CCc1c(C(=O)NC(C)c2ccccc2)cc(C)n1-c1ccccc1 (configuration not stated)
inhibition (Cannabinoid receptor 2 [1]): > 50%
inhibition at 1.5 h, up to 10 µM [2]: > 50%
Ki (Cannabinoid receptor 2 [3]): 0.54 µM
Ratio Ki (HEK293): 6.92
Ki (Cannabinoid receptor 1): 3.74 µM

CCc1c(C(=O)NC2CCCCC2)cc(C)n1-c1ccccc1
inhibition (Cannabinoid receptor 2 [1]): > 50%
inhibition at 1.5 h, up to 10 µM [2]: > 50%
Ki (Cannabinoid receptor 2 [3]): 0.171 µM
Ratio Ki (HEK293): > 26.8
Ki (Cannabinoid receptor 1): 4.57 µM

CCc1c(C(=O)NCCc2ccccc2)cc(C)n1-c1ccccc1
inhibition (Cannabinoid receptor 2 [1]): > 50%
inhibition at 1.5 h, up to 10 µM [2]: > 50%
Ki (Cannabinoid receptor 2 [3]): 0.718 µM
Ratio Ki (HEK293): > 13.9
Ki (Cannabinoid receptor 1): > 10 µM

CCOC(=O)c1c(NC(=O)CCc2ccccc2)sc2c1CCCC2
inhibition (Cannabinoid receptor 2 [1]): > 50%
inhibition at 1.5 h, up to 10 µM [2]: > 50%
Ki (Cannabinoid receptor 2 [3]): 0.112 µM
Ratio Ki (HEK293): > 89.4
Ki (Cannabinoid receptor 1): > 10 µM

CCOC(=O)c1c(NS(=O)(=O)c2ccccc2)sc2c1CCCC2
inhibition (Cannabinoid receptor 2 [1]): > 50%
inhibition at 1.5 h, up to 10 µM [2]: > 50%
Ki (Cannabinoid receptor 2 [3]): 1.99 µM
Ratio Ki (HEK293): > 5.02
Ki (Cannabinoid receptor 1): > 10 µM

CCc1c(C(=O)O)cc(C)n1-c1ccccc1
inhibition (Cannabinoid receptor 2 [1]): > 50%
inhibition at 1.5 h, up to 10 µM [2]: > 50%
Ki (Cannabinoid receptor 2 [3]): > 10 µM
Ki (Cannabinoid receptor 1): > 10 µM

CCOC(=O)c1c(NC(=O)c2ccc3ccccc3c2)sc2c1CCCC2
inhibition (Cannabinoid receptor 2 [1]): > 50%
inhibition at 1.5 h, up to 10 µM [2]: > 50%
Ki (Cannabinoid receptor 2 [3]): 1.79 µM
Ratio Ki (HEK293): > 5.6
Ki (Cannabinoid receptor 1): > 10 µM

CCOC(=O)c1c(NS(C)(=O)=O)sc2c1CCCC2
inhibition (Cannabinoid receptor 2 [1]): > 50%
inhibition at 1.5 h, up to 10 µM [2]: > 50%
Ki (Cannabinoid receptor 2 [3]): > 10 µM
Ki (Cannabinoid receptor 1): > 10 µM

Cc1cc(C(=O)NCCc2ccccc2)c(C)n1-c1ccccc1
inhibition (Cannabinoid receptor 2 [1]): > 50%
inhibition at 1.5 h, up to 10 µM [2]: > 50%
Ki (Cannabinoid receptor 2 [3]): 0.584 µM
Ratio Ki (HEK293): 10.2
Ki (Cannabinoid receptor 1): 5.93 µM

Cc1cc(C(=O)NC(C)c2ccccc2)c(C)n1-c1ccccc1 (configuration not stated)
inhibition (Cannabinoid receptor 2 [1]): > 50%
inhibition at 1.5 h, up to 10 µM [2]: > 50%
Ki (Cannabinoid receptor 2 [3]): 0.546 µM
Ratio Ki (HEK293): 4.8
Ki (Cannabinoid receptor 1): 2.62 µM

CCc1c(C(=O)Nc2cccc3ccccc23)cc(C)n1-c1ccccc1
inhibition (Cannabinoid receptor 2 [1]): > 50%
inhibition at 1.5 h, up to 10 µM [2]: > 50%
Ki (Cannabinoid receptor 2 [3]): 0.02 µM
Ratio Ki (HEK293): 25
Ki (Cannabinoid receptor 1): 0.505 µM

CCOC(=O)c1cc(-c2ccccc2)sc1NC(=O)c1cccc2ccccc12
inhibition (Cannabinoid receptor 2 [1]): > 50%
inhibition at 1.5 h, up to 10 µM [2]: > 50%
Ki (Cannabinoid receptor 2 [3]): 0.0598 µM
Ratio Ki (HEK293): > 167
Ki (Cannabinoid receptor 1): > 10 µM

CCOC(=O)c1cc(-c2ccccc2)sc1NS(=O)(=O)c1ccccc1
inhibition (Cannabinoid receptor 2 [1]): > 50%
inhibition at 1.5 h, up to 10 µM [2]: > 50%
Ki (Cannabinoid receptor 2 [3]): > 10 µM
Ki (Cannabinoid receptor 1): > 10 µM

Cc1cc(C(=O)NC23CC4CC(CC(C4)C2)C3)c(C)n1-c1ccccc1
inhibition (Cannabinoid receptor 2 [1]): > 50%
inhibition at 1.5 h, up to 10 µM [2]: > 50%
IC50 (Cannabinoid receptor 2 [4]): 0.109 µM
Ki (Cannabinoid receptor 2 [3]): 0.00759 µM
Ratio Ki (HEK293): 68.3
Activity (Cannabinoid receptor 2 [5]): Active
Ki (Cannabinoid receptor 1): 0.518 µM
Activity (Cannabinoid receptor 2 [6]): Active

CCc1c(C(=O)NC23CC4CC(CC(C4)C2)C3)cc(C)n1-c1ccccc1
inhibition (Cannabinoid receptor 2 [1]): > 50%
inhibition at 1.5 h, up to 10 µM [2]: > 50%
IC50 (Cannabinoid receptor 2 [4]): 0.398 µM
Ki (Cannabinoid receptor 2 [3]): 0.00615 µM
Ratio Ki (HEK293): 195 to 200
Activity (Cannabinoid receptor 2 [5]): Active
Ki (Cannabinoid receptor 1): 1.2 µM
Activity (Cannabinoid receptor 2 [6]): Active

CCc1c(C(=O)Nc2ccc3ccccc3c2)cc(C)n1-c1ccccc1
inhibition (Cannabinoid receptor 2 [1]): > 50%
inhibition at 1.5 h, up to 10 µM [2]: > 50%
Ki (Cannabinoid receptor 2 [3]): 0.057 µM
Ratio Ki (HEK293): 11.1
Ki (Cannabinoid receptor 1): 0.633 µM

CCOC(=O)c1c(NC(=O)C23CC4CC(CC(C4)C2)C3)sc2c1CCCC2
inhibition (Cannabinoid receptor 2 [1]): > 50%
inhibition at 1.5 h, up to 10 µM [2]: > 50%
IC50 (Cannabinoid receptor 2 [4]): 0.475 µM
Ki (Cannabinoid receptor 2 [3]): 0.00215 µM
Ratio Ki (HEK293): 469 to 500
Ki (Cannabinoid receptor 1): 1.01 µM

CCOC(=O)c1c(NS(=O)(=O)c2cccc3ccccc23)sc2c1CCCC2
inhibition (Cannabinoid receptor 2 [1]): > 50%
inhibition at 1.5 h, up to 10 µM [2]: > 50%
Ki (Cannabinoid receptor 2 [3]): 0.8 µM
Ratio Ki (HEK293): > 12.5
Ki (Cannabinoid receptor 1): > 10 µM

CCOC(=O)c1c(NS(=O)(=O)c2ccc(Cl)cc2)sc2c1CCCC2
inhibition (Cannabinoid receptor 2 [1]): > 50%
inhibition at 1.5 h, up to 10 µM [2]: > 50%
Ki (Cannabinoid receptor 2 [3]): > 10 µM
Ki (Cannabinoid receptor 1): > 10 µM

CCOC(=O)c1c(NC(=O)c2cccc3ccccc23)sc2c1CCCC2
inhibition (Cannabinoid receptor 2 [1]): > 50%
inhibition at 1.5 h, up to 10 µM [2]: > 50%
Ki (Cannabinoid receptor 2 [3]): 0.0168 µM
Ratio Ki (HEK293): 80 to 81.7
Ki (Cannabinoid receptor 1): 1.37 µM

Cc1cc(C(=O)Nc2cccc3ccccc23)c(C)n1-c1ccccc1
inhibition (Cannabinoid receptor 2 [1]): > 50%
inhibition at 1.5 h, up to 10 µM [2]: > 50%
Ki (Cannabinoid receptor 2 [3]): 0.0842 µM
Ratio Ki (HEK293): 3.76
Ki (Cannabinoid receptor 1): 0.317 µM

CCOC(=O)c1cc(-c2ccccc2)sc1N(S(=O)(=O)c1ccc2ccccc2c1)S(=O)(=O)c1ccc2ccccc2c1
inhibition (Cannabinoid receptor 2 [1]): > 50%
inhibition at 1.5 h, up to 10 µM [2]: > 50%
Ki (Cannabinoid receptor 2 [3]): > 10 µM
Ki (Cannabinoid receptor 1): > 10 µM

CCOC(=O)c1cc(-c2ccccc2)sc1NC(=O)c1ccc2ccccc2c1
inhibition (Cannabinoid receptor 2 [1]): > 50%
inhibition at 1.5 h, up to 10 µM [2]: > 50%
Ki (Cannabinoid receptor 2 [3]): > 10 µM
Ki (Cannabinoid receptor 1): > 10 µM
